This is an account of results in ChEMBL document CHEMBL2346522, “Rational design of apoptosis signal-regulating kinase 1 inhibitors: discovering novel structural scaffold” (Eur J Med Chem, 2013).

For experiment [1], the target named is T1, Mitogen-activated protein kinase kinase kinase 5 (Homo sapiens) (UniProt Q99683).
T1 sequence (whole entry): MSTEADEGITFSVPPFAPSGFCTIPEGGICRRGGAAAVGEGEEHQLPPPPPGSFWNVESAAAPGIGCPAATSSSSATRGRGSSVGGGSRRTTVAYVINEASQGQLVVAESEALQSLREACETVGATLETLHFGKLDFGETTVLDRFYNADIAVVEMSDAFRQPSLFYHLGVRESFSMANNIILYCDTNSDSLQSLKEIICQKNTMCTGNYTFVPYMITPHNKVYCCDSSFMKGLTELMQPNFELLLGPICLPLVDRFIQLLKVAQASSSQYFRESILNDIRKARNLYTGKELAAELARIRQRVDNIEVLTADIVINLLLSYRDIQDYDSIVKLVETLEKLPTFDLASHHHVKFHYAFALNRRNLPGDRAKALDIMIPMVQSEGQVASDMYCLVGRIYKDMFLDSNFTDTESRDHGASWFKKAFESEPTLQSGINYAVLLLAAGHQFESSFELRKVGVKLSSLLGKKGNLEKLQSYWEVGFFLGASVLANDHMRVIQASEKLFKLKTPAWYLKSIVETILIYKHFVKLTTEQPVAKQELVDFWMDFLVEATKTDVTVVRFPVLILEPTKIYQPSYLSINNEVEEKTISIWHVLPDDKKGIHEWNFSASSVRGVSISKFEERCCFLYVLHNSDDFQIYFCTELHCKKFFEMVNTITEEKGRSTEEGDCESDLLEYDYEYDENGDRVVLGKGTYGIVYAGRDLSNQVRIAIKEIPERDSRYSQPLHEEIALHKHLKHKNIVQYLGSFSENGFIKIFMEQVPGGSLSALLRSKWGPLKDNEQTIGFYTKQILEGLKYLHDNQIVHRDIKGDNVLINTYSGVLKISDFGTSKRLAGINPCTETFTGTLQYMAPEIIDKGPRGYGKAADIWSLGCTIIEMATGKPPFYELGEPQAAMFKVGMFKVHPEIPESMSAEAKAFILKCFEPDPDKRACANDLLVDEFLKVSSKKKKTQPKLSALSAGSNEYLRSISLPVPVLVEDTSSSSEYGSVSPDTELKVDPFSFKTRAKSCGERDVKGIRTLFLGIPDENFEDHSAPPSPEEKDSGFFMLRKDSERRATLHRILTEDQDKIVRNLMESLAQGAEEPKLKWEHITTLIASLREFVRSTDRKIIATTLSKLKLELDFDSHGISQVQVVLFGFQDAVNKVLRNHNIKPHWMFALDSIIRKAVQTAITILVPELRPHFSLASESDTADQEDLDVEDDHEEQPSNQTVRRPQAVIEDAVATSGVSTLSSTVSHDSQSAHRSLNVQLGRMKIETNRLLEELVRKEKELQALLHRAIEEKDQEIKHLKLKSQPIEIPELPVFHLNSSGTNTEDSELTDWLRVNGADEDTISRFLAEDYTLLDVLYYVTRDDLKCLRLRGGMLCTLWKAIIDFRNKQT
Briefly: Inhibition of human ASK1 using MBP as substrate assessed as residual activity at 10 uM incubated for 10 mins prior to ATP addition measured after 20 mins by liquid scintillation counting analysis.

Experiment [2] addresses Mitogen-activated protein kinase 10 (Homo sapiens) (UniProt P53779). Briefly: Inhibition of human JNK3 using JNK3tide as substrate assessed as residual activity at 10 uM incubated for 10 mins prior to ATP addition measured after 20 mins by liquid scintillation counting analysis.
The target in experiment [3] is T2, Mitogen-activated protein kinase kinase kinase 5 (Homo sapiens, UniProt Q99683).
T2 sequence (Q99683 whole entry): T1 sequence (whole entry)
Briefly: Inhibition of human ASK1 using MBP as substrate incubated for 10 mins prior to ATP addition measured after 20 mins by liquid scintillation counting analysis. The procedure, abridged:
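Inhibitor added from a DMSO stock is incubated with enzyme on ice for 10 min. The reaction is started with ATP plus MgCl₂ in MOPS pH 7.2, and labeled and unlabeled ATP are combined.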

Experiment [4] has as its target T2, Mitogen-activated protein kinase kinase kinase 5. As to the kind of experiment: Competitive inhibition of human ASK1 using MBP as substrate incubated for 10 mins prior to ATP addition measured after 20 mins by Lineweaver-Burk plot analysis. The procedure, abridged:
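ASK1 activity with MBP substrate and γ-³²P-ATP. Enzyme and substrate sit in MOPS pH 7.2 buffer (EGTA, EDTA, DTT, BSA, β-glycerophosphate). Inhibitor from a DMSO stock is pre-mixed with them on ice for 10 min. The reaction starts with ATP/MgCl₂. Substrate concentration curves are run at several inhibitor levels, in triplicate, and analysed by Lineweaver–Burk linearized plots.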

Experiment [5] concerns the target Hepatocyte growth factor receptor (Homo sapiens) (UniProt P08581). Briefly: Inhibition of human HGFR using KKKSPGEYVNIEFG as substrate assessed as residual activity at 10 uM incubated for 10 mins prior to ATP addition measured after 20 mins by liquid scintillation counting analysis.
The target of experiment [6] is Angiopoietin-1 receptor (Homo sapiens) (UniProt Q02763). Briefly: Inhibition of human Tie2 using TK substrate 2 as substrate assessed as residual activity at 10 uM incubated for 10 mins prior to ATP addition measured after 20 mins by liquid scintillation counting analysis.
Angiopoietin-1 receptor (Homo sapiens), sequence (Q02763 whole entry): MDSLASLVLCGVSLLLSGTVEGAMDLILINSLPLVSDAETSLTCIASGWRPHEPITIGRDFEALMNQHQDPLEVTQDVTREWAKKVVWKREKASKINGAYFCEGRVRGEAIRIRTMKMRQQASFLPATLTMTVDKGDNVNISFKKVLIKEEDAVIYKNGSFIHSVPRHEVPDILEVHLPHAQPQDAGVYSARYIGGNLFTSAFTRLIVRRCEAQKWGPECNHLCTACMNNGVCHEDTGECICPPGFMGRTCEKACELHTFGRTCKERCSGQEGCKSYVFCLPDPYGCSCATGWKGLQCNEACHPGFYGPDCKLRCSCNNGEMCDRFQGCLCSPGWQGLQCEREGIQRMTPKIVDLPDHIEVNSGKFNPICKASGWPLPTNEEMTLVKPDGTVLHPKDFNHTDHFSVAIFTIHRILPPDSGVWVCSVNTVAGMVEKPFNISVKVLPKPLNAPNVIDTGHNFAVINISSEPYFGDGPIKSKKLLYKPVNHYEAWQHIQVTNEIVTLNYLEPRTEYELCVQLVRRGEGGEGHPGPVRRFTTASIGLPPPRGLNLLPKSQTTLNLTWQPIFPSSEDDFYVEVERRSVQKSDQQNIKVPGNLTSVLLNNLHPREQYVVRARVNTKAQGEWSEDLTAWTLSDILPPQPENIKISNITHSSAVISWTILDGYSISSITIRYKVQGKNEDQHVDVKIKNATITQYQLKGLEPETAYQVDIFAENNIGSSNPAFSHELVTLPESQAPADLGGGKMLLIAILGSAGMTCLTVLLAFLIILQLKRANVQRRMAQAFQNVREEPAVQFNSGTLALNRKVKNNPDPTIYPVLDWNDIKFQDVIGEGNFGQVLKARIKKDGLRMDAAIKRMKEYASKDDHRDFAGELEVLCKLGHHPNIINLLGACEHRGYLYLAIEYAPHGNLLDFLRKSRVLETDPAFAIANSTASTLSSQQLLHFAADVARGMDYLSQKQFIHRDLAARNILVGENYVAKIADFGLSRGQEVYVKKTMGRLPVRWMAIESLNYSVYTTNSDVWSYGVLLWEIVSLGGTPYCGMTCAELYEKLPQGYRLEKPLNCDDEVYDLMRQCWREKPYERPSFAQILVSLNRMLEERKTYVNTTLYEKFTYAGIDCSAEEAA
Experiment [7] concerns the target Fibroblast growth factor receptor 1 (Homo sapiens) (UniProt P11362). Briefly: Inhibition of human FGFR1 using IGF-IRtide (12 to 527) as substrate assessed as residual activity at 10 uM incubated for 10 mins prior to ATP addition measured after 20 mins by liquid scintillation counting analysis.
The target of experiment [8] is T3, Aurora kinase A (Homo sapiens) (UniProt O14965).
T3 sequence (whole entry): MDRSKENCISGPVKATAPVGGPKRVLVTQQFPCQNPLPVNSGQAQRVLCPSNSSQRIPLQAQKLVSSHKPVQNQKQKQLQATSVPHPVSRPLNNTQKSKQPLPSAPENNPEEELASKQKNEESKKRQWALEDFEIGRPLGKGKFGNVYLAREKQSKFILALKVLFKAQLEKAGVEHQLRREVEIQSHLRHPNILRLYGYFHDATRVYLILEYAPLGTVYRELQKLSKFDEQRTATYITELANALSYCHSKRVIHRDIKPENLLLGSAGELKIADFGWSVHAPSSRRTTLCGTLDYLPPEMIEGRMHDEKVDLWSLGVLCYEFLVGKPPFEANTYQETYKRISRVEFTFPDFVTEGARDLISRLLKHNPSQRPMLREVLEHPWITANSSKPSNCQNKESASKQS
Briefly: Inhibition of human Aurora A using Kemptide as substrate assessed as residual activity at 10 uM incubated for 10 mins prior to ATP addition measured after 20 mins by liquid scintillation counting analysis.

Experiment [9] addresses Casein kinase II (Homo sapiens) (UniProt P67870+P68400+P19784). As to the kind of experiment: Inhibition of human CK2 using RRRDDDSDDD as substrate assessed as residual activity at 10 uM incubated for 10 mins prior to ATP addition measured after 20 mins by liquid scintillation counting analysis. It is filed as protein-complex assay.

Mitogen-activated protein kinase 10 (Homo sapiens), sequence (P53779 whole entry): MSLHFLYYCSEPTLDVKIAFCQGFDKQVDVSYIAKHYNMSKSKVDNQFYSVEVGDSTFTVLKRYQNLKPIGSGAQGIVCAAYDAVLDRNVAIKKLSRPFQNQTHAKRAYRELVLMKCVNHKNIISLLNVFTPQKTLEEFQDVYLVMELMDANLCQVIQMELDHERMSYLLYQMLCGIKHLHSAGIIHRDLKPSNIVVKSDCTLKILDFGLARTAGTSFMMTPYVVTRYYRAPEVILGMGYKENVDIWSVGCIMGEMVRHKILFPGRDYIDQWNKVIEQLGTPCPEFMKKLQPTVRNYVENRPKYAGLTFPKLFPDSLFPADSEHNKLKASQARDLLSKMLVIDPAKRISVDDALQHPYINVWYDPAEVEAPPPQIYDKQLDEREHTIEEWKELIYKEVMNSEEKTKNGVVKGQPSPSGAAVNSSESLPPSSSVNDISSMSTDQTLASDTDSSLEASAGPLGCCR
Hepatocyte growth factor receptor (Homo sapiens), sequence (P08581 whole entry): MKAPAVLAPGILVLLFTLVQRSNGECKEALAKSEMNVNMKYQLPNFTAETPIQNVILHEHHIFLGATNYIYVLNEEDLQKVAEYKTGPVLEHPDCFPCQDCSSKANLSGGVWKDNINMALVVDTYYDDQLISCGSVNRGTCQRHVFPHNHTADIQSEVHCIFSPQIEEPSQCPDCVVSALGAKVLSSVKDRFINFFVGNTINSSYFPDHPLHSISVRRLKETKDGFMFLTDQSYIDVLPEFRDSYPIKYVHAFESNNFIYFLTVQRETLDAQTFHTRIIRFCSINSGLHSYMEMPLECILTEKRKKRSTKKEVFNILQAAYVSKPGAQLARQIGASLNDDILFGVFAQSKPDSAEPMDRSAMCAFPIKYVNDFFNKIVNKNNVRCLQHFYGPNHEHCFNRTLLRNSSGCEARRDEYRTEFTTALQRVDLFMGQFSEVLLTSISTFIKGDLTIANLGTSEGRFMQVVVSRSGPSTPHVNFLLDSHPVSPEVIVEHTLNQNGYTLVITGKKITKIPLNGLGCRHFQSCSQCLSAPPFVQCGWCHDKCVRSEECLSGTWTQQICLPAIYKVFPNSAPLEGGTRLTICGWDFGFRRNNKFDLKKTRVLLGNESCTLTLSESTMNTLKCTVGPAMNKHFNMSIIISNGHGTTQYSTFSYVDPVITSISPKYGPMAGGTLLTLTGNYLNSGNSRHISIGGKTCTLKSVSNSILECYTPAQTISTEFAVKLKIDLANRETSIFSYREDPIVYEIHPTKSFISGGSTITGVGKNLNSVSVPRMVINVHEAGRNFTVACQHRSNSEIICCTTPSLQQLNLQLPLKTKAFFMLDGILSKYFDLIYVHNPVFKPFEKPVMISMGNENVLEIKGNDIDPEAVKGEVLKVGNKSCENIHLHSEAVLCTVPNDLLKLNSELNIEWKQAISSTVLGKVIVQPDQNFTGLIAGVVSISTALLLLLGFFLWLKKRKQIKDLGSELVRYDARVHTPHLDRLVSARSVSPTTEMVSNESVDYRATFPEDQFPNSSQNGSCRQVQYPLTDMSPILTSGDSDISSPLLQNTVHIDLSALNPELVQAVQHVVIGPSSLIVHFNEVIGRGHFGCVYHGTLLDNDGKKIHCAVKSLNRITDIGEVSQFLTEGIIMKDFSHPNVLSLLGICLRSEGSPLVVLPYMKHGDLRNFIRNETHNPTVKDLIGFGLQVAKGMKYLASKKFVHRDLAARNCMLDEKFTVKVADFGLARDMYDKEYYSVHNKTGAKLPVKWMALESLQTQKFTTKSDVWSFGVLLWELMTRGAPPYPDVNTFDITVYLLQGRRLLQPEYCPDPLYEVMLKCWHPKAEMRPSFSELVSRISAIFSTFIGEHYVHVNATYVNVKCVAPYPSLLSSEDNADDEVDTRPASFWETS
Fibroblast growth factor receptor 1 (Homo sapiens), sequence (P11362 22-822 limits assumed): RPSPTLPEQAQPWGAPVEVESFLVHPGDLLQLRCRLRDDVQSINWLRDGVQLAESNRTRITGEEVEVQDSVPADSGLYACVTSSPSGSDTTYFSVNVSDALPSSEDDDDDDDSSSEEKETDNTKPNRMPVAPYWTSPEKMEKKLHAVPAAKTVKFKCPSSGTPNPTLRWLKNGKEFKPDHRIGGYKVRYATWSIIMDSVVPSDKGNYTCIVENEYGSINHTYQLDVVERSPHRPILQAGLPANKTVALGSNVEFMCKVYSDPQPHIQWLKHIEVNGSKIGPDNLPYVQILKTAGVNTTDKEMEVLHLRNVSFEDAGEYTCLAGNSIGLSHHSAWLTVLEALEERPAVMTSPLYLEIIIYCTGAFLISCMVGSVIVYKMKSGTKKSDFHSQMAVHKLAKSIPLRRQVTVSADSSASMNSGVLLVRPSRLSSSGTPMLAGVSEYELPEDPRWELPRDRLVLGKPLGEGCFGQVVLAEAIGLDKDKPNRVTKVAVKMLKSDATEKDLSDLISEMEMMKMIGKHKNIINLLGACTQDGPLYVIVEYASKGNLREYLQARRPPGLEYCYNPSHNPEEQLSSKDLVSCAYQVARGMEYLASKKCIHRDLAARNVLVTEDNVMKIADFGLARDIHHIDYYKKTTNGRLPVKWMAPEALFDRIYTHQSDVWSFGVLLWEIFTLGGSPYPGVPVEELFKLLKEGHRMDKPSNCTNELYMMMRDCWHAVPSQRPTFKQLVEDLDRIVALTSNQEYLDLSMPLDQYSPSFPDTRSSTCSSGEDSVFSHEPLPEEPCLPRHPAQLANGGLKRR

On to `CC(C(=O)O)N1C(=O)/C(=C/c2ccc(-c3ccc(Cl)c(Cl)c3)o2)SC1=S` (centres undefined), for which the Activity came to 3% in experiment [1]; 46% in experiment [2]; 65% in [5]; 29% in experiment [6]; 88% in experiment [7]; 14% in [8]. The Activity in experiment [9] is 34%. Moreover, the half-maximal inhibitory concentration (IC50) (commonly the point on the concentration scale where inhibition reaches its midpoint) in experiment [3] worked out at 650 nM. Further, the Ki (usually a dissociation constant, usually derived from enzyme kinetics or from competition with a known ligand) in experiment [4] was found to be 340 nM.
